Measured values published in ChEMBL document CHEMBL1122552, “Synthesis and biological evaluation of 6-amino-1H-pyrrolo[3,2-c]pyridin-4(5H)-one (3,7-dideazaguanine)” (1984).
Values after ≈ are worked out from the molar mass of the structure shown.

Assays:
[1] = test system: Mus musculus; assay: Compound was evaluated for median life span after tumor implantation at a dose of 100 mg/kg; assay type: functional
Outline: (§1)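 P388 leukemia cells (10^6) implanted ip in groups of 6 CDF1 mice, with 30 untreated controls. Therapy began 24 h later: compound in saline given ip on days 1-5. Recorded median life span in days after implant, T/C %, and body-weight change of treated minus control animals.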

[2] = test system: Mus musculus; assay: Effect on mice inoculated with P388 Lymphocytic leukemia, was studied. Compound dose is 100 mg/kg (Exp-1)Average animal body weight change of test group minus that of control animals.; assay type: functional
Outline: (§2)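 Experiment 1: P388 cells (10^6) implanted ip in CDF1 mice, 6 per group, 30 untreated controls. Dosing in saline, ip, on days 1-5, starting 24 h after implant. Reported value is the mean body weight change of the treated group minus that of the controls, in g.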

[3] = test system: Mus musculus; assay: Compound was evaluated for value at a dose of 200 mg/kg; assay type: functional
Outline: (§3)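 Experiment 1: 10^6 P388 cells implanted ip in groups of 6 CDF1 mice, with 30 untreated controls. Therapy began 24 h later: saline solution given ip on days 1-5. Value is T/C, %, of median life span (days postimplant) against untreated controls.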

[4] = test system: Coxsackievirus; assay: The minimum inhibitory concentration required to reduce Coxsackie virus type B4 induced cytopathogenicity in primary rabbit kidney cells by 50%; assay type: functional
[5] = test system: Human alphaherpesvirus 2; assay: The minimum inhibitory concentration required to reduce HSV-2 (G) induced cytopathogenicity in primary rabbit kidney cells by 50%; assay type: functional
Outline: (§4)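 Inhibition of virus-induced cytopathogenicity in primary rabbit kidney cells. The minimal inhibitory concentration (μg/mL) is the one reducing cytopathogenicity by 50%, scored when cytopathogenicity was complete in virus-infected untreated controls. Minimal cytotoxic concentration was taken as the one causing microscopically detectable change in cell morphology; 400 μg/mL was the highest concentration tested.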

[6] = test system: AA6; assay: Ability to inhibit growth of AA-6 cells (a mutant cell line resistant to 8-azaadenine and lacks […]) was determined; assay type: functional; details: Cricetulus griseus
Outline: (§5)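 Clonogenic growth assay: log-phase cells trypsinized, diluted in McCoy's 5A with dialyzed fetal calf serum, about 200 cells per dish. Cells were grown at 0.5–3000 μM for 7 days at 37.5 °C in humidified CO2, then fixed in 10% formaldehyde and stained with 0.1% crystal violet. The minimum inhibitory concentration is the lowest tested concentration giving clones of fewer than 50 cells.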

[7] = test system: CHO; assay: Ability to inhibit growth of CHO cells was determined; assay type: functional; details: Cricetulus griseus; outline: as §5
[8] = test system: Mus musculus; assay: Compound was evaluated for value at a dose of 100 mg/kg; assay type: functional; outline: as §3
[9] = test system: Mus musculus; assay: Effect on mice inoculated with P388 Lymphocytic leukemia, was studied. Compound dose is 50 mg/kg (Exp-1)Average animal body weight change of test group minus that of control animals.; assay type: functional; outline: as §2
[10] = test system: Mus musculus; assay: Compound was evaluated for median life span after tumor implantation at a dose of 400 mg/kg; assay type: functional
Outline: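 P388 leukemia cells (10^6) implanted ip in groups of 6 BDF1 mice, with 30 untreated controls. Therapy began 24 h later: compound in saline given ip on days 1-5. Recorded median life span in days after implant, T/C %, and body-weight change of treated minus control animals.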

[11] = test system: Human alphaherpesvirus 1; assay: The minimum inhibitory concentration required to reduce HSV-1(KOS) induced cytopathogenicity in primary rabbit kidney cells by 50%; assay type: functional; outline: as §4
[12] = test system: Mus musculus; assay: Compound was evaluated for value at a dose of 400 mg/kg; assay type: functional
Outline: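 Experiment 2: 10^6 P388 cells implanted ip in groups of 6 BDF1 mice, with 30 untreated controls. Therapy began 24 h later: saline solution given ip on days 1-5. Value is T/C, %, of median life span (days postimplant) against untreated controls.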

[13] = test system: Mus musculus; assay: Compound was evaluated for value at a dose of 50 mg/kg; assay type: functional; outline: as §3
[14] = test system: Vesicular stomatitis virus; assay: The minimum inhibitory concentration required to reduce VSV induced cytopathogenicity in primary rabbit kidney cells by 50%; assay type: functional
[15] = test system: Mus musculus; assay: Effect on mice inoculated with P388 Lymphocytic leukemia, was studied. Compound dose is 200 mg/kg (Exp-1)Average animal body weight change of test group minus that of control animals.; assay type: functional; outline: as §2
[16] = Ability to inhibit growth of TG-1 cells (a mutant cell line resistant to 6-thioguanine and lacks hypoxanthine-guanine phosphoribosyltransferase) was determined
[17] = test system: Mus musculus; assay: Compound was evaluated for median life span after tumor implantation at a dose of 50 mg/kg; assay type: functional; outline: as §1
[18] = test system: Mus musculus; assay: Compound was evaluated for median life span after tumor implantation at a dose of 200 mg/kg; assay type: functional; outline: as §1
[19] = test system: Mus musculus; assay: Effect on mice inoculated with P388 Lymphocytic leukemia, was studied. Compound dose is 400 mg/kg (Exp-1)Average animal body weight change of test group minus that of control animals; assay type: functional

Row | SMILES | Median life span [1] [days] | Activity [2] [g] | T/C [3] [%] | MIC [4] [µg/mL] | MIC [5] [µg/mL] | MIC [6] [µM] | MIC [7] [µM] | T/C [8] [%] | Activity [9] [g] | Median life span [10] [days] | MIC [11] [µg/mL] | T/C [12] [%] | T/C [13] [%] | MIC [14] [µg/mL] | Activity [15] [g] | MIC [16] [µM] | Median life span [17] [days] | Median life span [18] [days] | Activity [19] [g]
1 | Nc1cc2[nH]ccc2c(O)n1 | 12.3 | -0.6 | 114 | > 400 | > 400 | 1000 (≈ 149 µg/mL) | 1000 (≈ 149 µg/mL) | 113 | -0.2 | 16.3 | > 400 | 126 | 108 | > 400 | -1.6 | 1000 (≈ 149 µg/mL) | 11.7 | 12.4 | -0.7
2 | Nc1ncnc2c1ncn2C[C@H](O)CO [(S)-DHPA] |  |  |  |  | > 400 |  |  |  |  |  | > 400 |  |  |  |  |  |  |  | 
3 | Nc1cc2[nH]cnc2c(=O)[nH]1 [DEZAGUANINE] |  |  |  |  | 150 (≈ 999 µM) | 500 (≈ 75.1 µg/mL) | 10 (≈ 1.5 µg/mL) |  |  |  | 4 (≈ 26.6 µM) |  |  |  |  | 1500 (≈ 225 µg/mL) |  |  | 
4 | NC(=O)c1ncn([C@@H]2O[C@H](CO)[C@@H](O)[C@H]2O)n1 [RIBAVIRIN] |  |  |  |  | > 400 |  |  |  |  |  | > 400 |  |  |  |  |  |  |  | 
